According to ChEMBL document CHEMBL1137845, “Discovery of N-propylurea 3-benzylpiperidines as selective CC chemokine receptor-3 (CCR3) antagonists” (Bioorg Med Chem Lett, 2004):
Blank lines part the entries; values can stand above or below the compound they belong to.

Assays:
[1] = target: T1, C-C chemokine receptor type 3 (Homo sapiens, UniProt P51677); assay: Inhibitory concentration against C-C chemokine receptor type 3 using human [125I]eotaxin.
T1 sequence (P51677 whole entry): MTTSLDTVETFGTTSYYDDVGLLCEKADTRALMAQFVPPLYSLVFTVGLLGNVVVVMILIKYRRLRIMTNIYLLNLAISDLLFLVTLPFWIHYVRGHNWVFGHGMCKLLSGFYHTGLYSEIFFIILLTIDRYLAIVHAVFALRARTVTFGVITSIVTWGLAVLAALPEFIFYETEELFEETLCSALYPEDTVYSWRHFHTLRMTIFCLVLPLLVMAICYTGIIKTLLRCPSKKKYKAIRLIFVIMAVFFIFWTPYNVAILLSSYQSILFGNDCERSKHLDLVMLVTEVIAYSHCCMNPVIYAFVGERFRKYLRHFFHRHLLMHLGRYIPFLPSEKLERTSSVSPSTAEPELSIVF
Method in brief: (§1)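 Displacement of 150 pM 125I-labeled human eotaxin from CHO cells (5×10^5 per well), compound 0.0001–1 μM, in RPMI 1640 with 0.5% BSA, 10 mM HEPES, 5 mM MgCl2; filter plates pretreated with 5 μg/mL protamine in PBS pH 7.2. 30 min at room temperature, vacuum filtration, three washes with binding buffer plus 0.5 M NaCl, bound label by liquid scintillation counting.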

[2] = target: 5-hydroxytryptamine receptor 2A (Homo sapiens, UniProt P28223); assay: Inhibition of binding to serotonin 5-hydroxytryptamine 2A receptor
[3] = target: T2, C-C chemokine receptor type 3 (Homo sapiens) (UniProt P51677); assay: Inhibitory concentration of compound against C-C chemokine receptor type 3 was determined using human [125I]eotaxin; settings: concentration not given here; method in brief: as §1
T2 sequence (whole entry): T1 sequence (P51677 whole entry)

[4] = Effective concentration determined in calcium mobilization assay; assay type: functional
Method in brief: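 Calcium flux in 2×10^5 eosinophils preloaded with Fluo-3AM, stimulated with 10 nM eotaxin, compound 0.0001–1 μM, in RPMI 1640 with 0.1% BSA, 20 mM HEPES and 2.5 mM probenecid; fluorescence read on a fluorescent imaging plate reader.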

[5] = Effect on chemotaxis of eosinophils was determined; assay type: functional
[6] = target: CC chemokine receptor 3 (Homo sapiens); assay: Binding affinity against CC chemokine receptor 3 was determined using human [125I]-eotaxin

Sequence of 5-hydroxytryptamine receptor 2A (P28223 whole entry): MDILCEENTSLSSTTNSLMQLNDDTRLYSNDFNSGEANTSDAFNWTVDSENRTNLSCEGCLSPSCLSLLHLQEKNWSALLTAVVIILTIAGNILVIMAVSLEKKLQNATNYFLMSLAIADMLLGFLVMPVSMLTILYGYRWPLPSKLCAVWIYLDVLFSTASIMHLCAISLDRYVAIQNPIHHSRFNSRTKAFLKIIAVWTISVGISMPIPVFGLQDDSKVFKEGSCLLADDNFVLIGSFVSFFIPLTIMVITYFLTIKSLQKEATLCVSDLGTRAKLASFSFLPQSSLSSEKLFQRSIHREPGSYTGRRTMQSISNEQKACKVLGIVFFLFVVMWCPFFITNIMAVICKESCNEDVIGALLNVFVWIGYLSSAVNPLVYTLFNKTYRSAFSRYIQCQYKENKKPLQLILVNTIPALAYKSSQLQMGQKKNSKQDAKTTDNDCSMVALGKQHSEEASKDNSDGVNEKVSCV

Structure (SMILES): N#Cc1cccc(NC(=O)NCCCN2CCCC(CCc3ccccc3)C2)c1 (stereo unspecified)
inhibition [3]: 66%

Structure (SMILES): CC(=O)c1cccc(NC(=O)NCCCN2C[C@@H]3C[C@@H](c4ccc(F)cc4)[C@@H]3C2)c1
inhibition [3]: 68%

Structure (SMILES): COc1cccc(NC(=O)NCCCN2CCOC(Cc3ccccc3)C2)c1 (stereo unspecified)
inhibition [3]: 14%

Structure (SMILES): CC(=O)c1cccc(NC(=O)NCCCN2CCC(Cc3ccc(F)cc3)CC2)c1
Ki [2]: 193 nM

Structure (SMILES): CC(=O)c1cccc(NC(=O)NCCCN2CC3CCC2[C@@H](Cc2ccc(F)cc2)C3)c1 (stereo partly specified)
IC50 [1]: 169 nM

Structure (SMILES): CC(=O)c1cc(NC(=O)NCCCN2CCC[C@@H](Cc3ccc(F)cc3)C2)cc(-c2nnnn2C)c1
IC50 [1]: 2.6 nM

Structure (SMILES): CC(=O)c1cccc(NC(=O)NCCCN2C[C@H]3Cc4ccc(F)cc4C[C@H]3C2)c1
IC50 [1]: 56 nM

Structure (SMILES): CC(=O)c1cccc(NC(=O)NCCCN2CC3(Cc4ccc(F)cc4)CCC2CC3)c1
IC50 [1]: 39 nM

Structure (SMILES): CC(=O)c1cccc(NC(=O)NCCCN2CCN(C(C)=O)C(Cc3ccc(F)cc3)C2)c1 (stereo unspecified)
inhibition [3]: 0%

Structure (SMILES): CC(=O)c1cccc(NC(=O)NCCCN2CC3CCC2[C@H](Cc2ccc(F)cc2)C3)c1 (stereo partly specified)
IC50 [1]: 802 nM

Structure (SMILES): N#Cc1cccc(NC(=O)NCCCN2CCOC(Cc3ccccc3)C2)c1 (stereo unspecified)
inhibition [3]: 36%

Structure (SMILES): CC(=O)c1cc(NC(=O)NCCCN2CCC[C@@H](Cc3ccc(F)cc3)C2)cc(C(C)=O)c1
IC50 [1]: 1.2 nM
EC50 [5]: 3 nM

Structure (SMILES): COc1cccc(NC(=O)NCCCN2CCCC(CCc3ccccc3)C2)c1 (stereo unspecified)
IC50 [6]: 787 nM
inhibition [3]: 84%

Structure (SMILES): N#Cc1cccc(NC(=O)NCCCN2CCCC(Cc3ccc(F)cc3F)C2)c1 (stereo unspecified)
IC50 [1]: 19 nM
Ki [2]: 2350 nM

Structure (SMILES): N#Cc1cccc(NC(=O)NCCCN2CCC(Cc3ccccc3)CC2)c1
Ki [2]: 770 nM

Structure (SMILES): N#Cc1cccc(NC(=O)NCCCN2CCCC(Cc3ccccc3F)C2)c1 (stereo unspecified)
IC50 [1]: 38 nM
Ki [2]: 2240 nM

Structure (SMILES): N#Cc1cccc(NC(=O)NCCCN2CCCC(Cc3cccc(F)c3)C2)c1 (stereo unspecified)
IC50 [1]: 243 nM

Structure (SMILES): COc1cccc(NC(=O)NCCCN2CCC(Cc3ccccc3)CC2)c1
Ki [2]: 613 nM

Structure (SMILES): Cn1nnnc1-c1cc(NC(=O)NCCCN2CCC[C@@H](Cc3ccc(F)cc3)C2)cc(C(F)(F)F)c1
IC50 [1]: 1.2 nM

Structure (SMILES): N#Cc1cccc(NC(=O)NCCCN2CCCC(Cc3ccccc3)C2)c1 (stereo unspecified)
IC50 [1]: 41 nM
Ki [2]: 2940 nM

Structure (SMILES): CC(=O)c1cccc(NC(=O)NCCCN2C[C@@H]3Cc4ccc(F)cc4C[C@H]3C2)c1
IC50 [1]: 49 nM

Structure (SMILES): CNC(=O)c1cc(NC(=O)NCCCN2CCC[C@@H](Cc3ccc(F)cc3)C2)cc(-c2nnnn2C)c1
IC50 [1]: 0.7 nM
EC50 [4]: 0.6 nM
EC50 [5]: < 1 nM

Structure (SMILES): COc1cccc(NC(=O)NCCCN2CCCC(Cc3ccccc3)C2)c1 (stereo unspecified)
IC50 [1]: 55 nM
Ki [2]: 913 nM

Structure (SMILES): CC(=O)c1cccc(NC(=O)NCCCN2[C@@H]3CC[C@H]2C[C@@H](Cc2ccc(F)cc2)C3)c1 (stereo in doubt; 22)
IC50 [1]: 47 nM

Structure (SMILES): CC(=O)c1cccc(NC(=O)NCCCN2[C@@H]3CC[C@H]2C[C@@H](Cc2ccc(F)cc2)C3)c1 (stereo in doubt; 21)
IC50 [1]: 7.4 nM

Structure (SMILES): Cn1nnnc1-c1cc(NC(=O)NCCCN2CCC[C@@H](Cc3ccc(F)cc3)C2)cc(-c2nnnn2C)c1
IC50 [1]: 0.7 nM
EC50 [4]: 0.76 nM
EC50 [5]: 0.4 nM

Structure (SMILES): COc1cccc(CC2CCCN(CCCNC(=O)Nc3cccc(C#N)c3)C2)c1 (stereo unspecified)
inhibition [3]: 31%

Now from value to compound:

IC50 [1]: 29 nM
Ki [2]: 2310 nM
Structure (SMILES): N#Cc1cccc(NC(=O)NCCCN2CCCC(Cc3ccc(F)cc3)C2)c1 (stereo unspecified)

IC50 [1]: 3.6 nM
EC50 [4]: 45 nM
Structure (SMILES): O=C(NCCCN1CCC[C@@H](Cc2ccc(F)cc2)C1)Nc1cccc(-c2nnco2)c1

IC50 [1]: 1.5 nM
EC50 [4]: 0.9 nM
EC50 [5]: 1 nM
Structure (SMILES): Cc1cc(NC(=O)NCCCN2CCC[C@@H](Cc3ccc(F)cc3)C2)cc(-c2nnnn2C)c1

IC50 [1]: 31 nM
Ki [2]: 178 nM
Structure (SMILES): N#Cc1cccc(NC(=O)NCCCN2CCC(Cc3ccc(F)cc3)C2)c1 (stereo unspecified)

IC50 [1]: 0.6 nM
EC50 [4]: 1.3 nM
EC50 [5]: 3.2 nM
Structure (SMILES): Cn1nnnc1-c1cccc(NC(=O)NCCCN2CCC[C@@H](Cc3ccc(F)cc3)C2)c1

IC50 [1]: 1.2 nM
Structure (SMILES): CCn1nnnc1-c1cccc(NC(=O)NCCCN2CCC[C@@H](Cc3ccc(F)cc3)C2)c1

inhibition [3]: 11%
Structure (SMILES): N#Cc1cccc(NC(=O)NCCCN2CCCC(Cc3ccc(C(F)(F)F)cc3)C2)c1 (stereo unspecified)

IC50 [1]: 2.4 nM
Structure (SMILES): Cn1nnnc1-c1cc(NC(=O)NCCCN2CCC[C@@H](Cc3ccc(F)cc3)C2)cc(-c2ccccc2)c1

IC50 [1]: 7.1 nM
Structure (SMILES): O=C(NCCCN1CCC[C@@H](Cc2ccc(F)cc2)C1)Nc1cccc(-n2ccnc2)c1

IC50 [1]: 3.1 nM
EC50 [4]: 3.4 nM
EC50 [5]: < 1 nM
Structure (SMILES): Cn1nnnc1-c1cc(Br)cc(NC(=O)NCCCN2CCC[C@@H](Cc3ccc(F)cc3)C2)c1

IC50 [1]: 39 nM
Structure (SMILES): CC(=O)c1cccc(NC(=O)NCCCN2CCC[C@H](Cc3ccc(F)cc3)C2)c1

Ki [2]: 224 nM
Structure (SMILES): COc1cccc(NC(=O)NCCCN2CCC(Cc3ccc(F)cc3)CC2)c1

IC50 [1]: 7.9 nM
Structure (SMILES): O=C(NCCCN1CCC[C@@H](Cc2ccc(F)cc2)C1)Nc1cccc(-c2cnco2)c1

IC50 [1]: 3.1 nM
Structure (SMILES): CC(C)n1nnnc1-c1cccc(NC(=O)NCCCN2CCC[C@@H](Cc3ccc(F)cc3)C2)c1

IC50 [1]: 0.9 nM
Structure (SMILES): Cn1nnnc1-c1cc(CO)cc(NC(=O)NCCCN2CCC[C@@H](Cc3ccc(F)cc3)C2)c1

IC50 [1]: 2.5 nM
EC50 [4]: 2.4 nM
EC50 [5]: 25 nM
Ki [2]: 1350 nM
Structure (SMILES): CC(=O)c1cccc(NC(=O)NCCCN2CCC[C@@H](Cc3ccc(F)cc3)C2)c1

Ki [2]: 167 nM
Structure (SMILES): N#Cc1cccc(NC(=O)NCCCN2CCC(Cc3ccc(F)cc3)CC2)c1
